This passage reports yeast fitness results from the RNAGym collection of RNA variant scans (doi:10.1126/science.aae0568).

The labels stand for the following.
B1: tRNA (parent)
chain: GUUCCGUUGGCGUAAUGGUAACGCGUCUCCCUCCUAAGGAGAAGACUGCGGGUUCGAGUCCCGUACGGAACG

Fewer inactive variants are shown than the library holds.

In this data set the parent is B1. In words: yeast fitness relative to wild type (ratio to wild type); higher = fitter; tRNA-Arg(CCU), competitive growth, 37 C, YPD. Put shortly: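 Genotype frequency changes were the basis for Darwinian fitness relative to wild type. The frequencies came from 100-nucleotide paired-end sequencing of gene amplicons from the start population and each end population of pooled yeast strains with tRNA-Arg(CCU) gene variants at the native locus. Competition ran in YPD at 37°C for 24 hours in six replicates, genotypes needed ≥ 100 starting reads, and estimates < 0.5 were set to 0.5.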
For G6C A15U G23A C29U A43G, the yeast fitness is ≤ 0.5. G6C G48C A65U A70U: the yeast fitness is ≤ 0.5. For the variant G6C G12A, the yeast fitness came out at 0.85. The figure for G6C G12C is 0.676. The figure for G6C G12A A37C G51A U53C C62A is ≤ 0.5; for G6C G10C A40G A42U it is ≤ 0.5; for G6C A14G U16C A42U G52U it is ≤ 0.5. In the case of G6C G10A C27A, the yeast fitness turned out to be 0.586. The figure for G6C G17A A36G C60U G63C is ≤ 0.5; for G6C C11G C61U A70U it is ≤ 0.5.

Take G6C G12A A21G: the yeast fitness stood at 0.552. As to G6C C30U C61G, the yeast fitness is ≤ 0.5. As for G6C C33G A36U G38C A65G, the yeast fitness was ≤ 0.5. On to G6C A21G G48A, for which the yeast fitness is 0.977.

As to G6C C11G A20G G48C A57G U59A C60A, the yeast fitness was ≤ 0.5.

Consider G6C G17A C24A U32C, for which the yeast fitness was ≤ 0.5. The figure for G6C A45C G50A is 0.629. Regarding G6C G10A G17A A36U G51C A69C, the yeast fitness was ≤ 0.5.

As to G6C C11A G48C, the yeast fitness was 0.627.

In the case of G6C A20U C30G C61A, the yeast fitness is ≤ 0.5.

For the variant G6C G12A C27U G39C G63A, the yeast fitness was ≤ 0.5. Turning to G6C A37G G68C, the yeast fitness turned out to be 0.536. The figure for G6C A20G A42U is 0.63; for G6C G17C U32G A40C G67A it is 0.603. With G6C C29G G39C the figure was 0.931. The figure for G6C C27G is 0.567. Turning to G6C C27A, the yeast fitness worked out at 0.84.

In the case of G6C C27U, the yeast fitness was 0.933. The figure for G6C A14G A20C U64A G67A is 0.562; for G6C A37U C49U G56A A69U it is ≤ 0.5.

In the case of G6C G18C A21G A40U C49U C61U A70G, the yeast fitness is 0.564.

In the case of G6C A37U U53C A69U, the yeast fitness was ≤ 0.5. On to G6C G18A G23A C30U C33U A65G, for which the yeast fitness was 0.536. With G6C A15G C22A C29G A37C the figure was ≤ 0.5. Regarding G6C C11G A15G C66A, the yeast fitness was ≤ 0.5. In the case of G6C C11U U19C C22A U35C A69U, the yeast fitness was ≤ 0.5. With G6C G12A G58C C61U A69C the figure was ≤ 0.5; with G6C C34G A45U G68C, ≤ 0.5. With G6C C33U A43G G58A C60U the figure was 0.554; with G6C G12A G51A, 0.538. The figure for G6C C29U C31U U54G A65U G67A is ≤ 0.5. In the case of G6C C11U C34G, the yeast fitness is ≤ 0.5.

For the variant G6C U7C G12A C24U C29G G50C C66U, the yeast fitness was ≤ 0.5. Turning to G6C A43G C49U C60A C62A, the yeast fitness is 0.691. The figure for G6C G18A is 0.729. Take G6C G41C C49G: the yeast fitness stood at 0.544.

On to G6C C27A G44A, for which the yeast fitness was 0.629.

Take G6C A14G C27A A42C G52A G56A G63C: the yeast fitness was ≤ 0.5. On to G6C C33A G56A U59A, for which the yeast fitness was ≤ 0.5. The figure for G6C A21U U26C is ≤ 0.5; for G6A U47G U54C it is ≤ 0.5; for G6C C27A A42C G52A G56A G63C it is ≤ 0.5. With G6C A14G C46G C62U C66U the figure was ≤ 0.5; with G6C A14C C24U C27G C29A A70G, ≤ 0.5; with G6C G51C A57G C61U A65C, ≤ 0.5.

As to G6C G10A U16G C24U G50C, the yeast fitness was 0.609. Take G6C G12A C27U G39C: the yeast fitness was 0.616. The figure for G6C A40U is 0.803; for G6C C33G A36C it is ≤ 0.5. Take G6C A42C A65G C66G: the yeast fitness is 0.532. As for G6C A14G U35G G51A, the yeast fitness is ≤ 0.5. With G6C A45U C60A C61A G63A the figure was ≤ 0.5; with G6C G17A U19G A69U, ≤ 0.5. The figure for G6C A45C C55U A69C is ≤ 0.5. The figure for G6C A65G is 0.94.

With G6C A14C A21C A42G A70G, the yeast fitness was ≤ 0.5.

Regarding G6C C27U G56A C61U, the yeast fitness was ≤ 0.5. Regarding G6C C60G, the yeast fitness is 0.731. The figure for G6C C22U is 0.706; for G6C C24A C34U C49G G52C C55U C62G it is ≤ 0.5.

Turning to G6C C31G C33G U47C G51A, the yeast fitness is ≤ 0.5.

Consider G6C A37U A43U, for which the yeast fitness was 0.525. G6C A43U G50A A70U: the yeast fitness was ≤ 0.5.

G6C A21G: the yeast fitness was 0.857. The figure for G6C C22A C31G A42G A65C is ≤ 0.5. For the variant G6C A14G C49G G50A G58A, the yeast fitness was ≤ 0.5. With G6C C30U the figure was 0.784; with G6C C30A, 0.763. The figure for G6C A21G G48A A57C G67A is ≤ 0.5.

In the case of G6C G18C C22U C34G A36U G56C G63A, the yeast fitness was ≤ 0.5. Consider G6C C22U C24G C27U C29A C30U C31G, for which the yeast fitness was ≤ 0.5. The figure for G6C A36U A43G G48A C49U U53C is ≤ 0.5; for G6C C22A C46A C61G A69G it is ≤ 0.5; for G6C G12C U47A it is ≤ 0.5. The figure for G6C G23C C24U G68A is 0.689; for G6C C11A C34G A65G it is ≤ 0.5. The figure for G6C C11G C29U G50A C55U is ≤ 0.5. G6C C62A G67C: the yeast fitness is ≤ 0.5. Turning to G6C A15U A42G A65G, the yeast fitness was ≤ 0.5. With G6C G10A U16G C31A the figure was ≤ 0.5; with G6C C11G A15U C31G C61G A69G, 0.657; with G6C G23A, 0.893.

Turning to G6C G41A A45U, the yeast fitness was ≤ 0.5. Regarding G6C C30A A42C, the yeast fitness is 0.546. The figure for G6C A42C C62G is ≤ 0.5; for G6C C31A G38A A65G it is ≤ 0.5; for G6C G52C C61A it is ≤ 0.5. The figure for G6C G17A A36U C46A U53C C66A is ≤ 0.5. In the case of G6C C24U G38C A40G A65G, the yeast fitness was ≤ 0.5. With G6C G51A A70G the figure was ≤ 0.5; with G6C A15U G23C C31G G41C G48C, 0.574; with G6C G17A A36C C62G, 0.536.

Take G6C G25A A37U: the yeast fitness was ≤ 0.5. With G6A U35A the figure was 0.775; with G6A U54G G58A, ≤ 0.5.

As to G6C A40G C61A, the yeast fitness is ≤ 0.5. With G6C C29U C34U the figure was 0.561; with G6C A42U G67A, ≤ 0.5. On to G6C C24A, for which the yeast fitness was 0.525. Regarding G6C C24G, the yeast fitness stood at 0.686. The figure for G6C G41C C49G U54C U59G G63A C66U is ≤ 0.5; for G6C C55G G68A it is ≤ 0.5; for G6C A14U G18C C49U it is ≤ 0.5.

G6C G18C C22U C34G A36U C49A A57C C66U: the yeast fitness is ≤ 0.5.

Take G6C A14G A20C C66U: the yeast fitness was ≤ 0.5.

Regarding G6C C11A C22U U47C C66A, the yeast fitness was ≤ 0.5.

Take G6C A14C U54C A65U: the yeast fitness is 0.637. With G6C A45U G50A the figure was 0.658; with G6C A15U G23C C31G G41C G48C G67C, ≤ 0.5. Regarding G6C G12A U35A, the yeast fitness amounted to 0.55. On to G6C C31A C33U C62U, for which the yeast fitness is ≤ 0.5. The figure for G6C C22A C31G is ≤ 0.5. With G6C G17A C24A U32C A45C C60A A69U the figure was ≤ 0.5; with G6C G10C C29U C30G A45U, ≤ 0.5.

On to G6C C22U C24G C27U C29A C30U C31G C49U C66U G67A, for which the yeast fitness is ≤ 0.5. The figure for G6C G25C A40U A65C is ≤ 0.5; for G6C C46G U54C it is ≤ 0.5; for G6C G51A A65G C66U it is ≤ 0.5. Take G6C C46G C62U G63A C66U: the yeast fitness was ≤ 0.5.

For G6C A15G A21G G25A A40C C61A A65U, the yeast fitness was ≤ 0.5. The figure for G6C G50C U53C C55U is ≤ 0.5; for G6C C11G A15C G25C C27G C30G G38C A40G it is ≤ 0.5. With G6C G12A A21G C66U the figure was ≤ 0.5; with G6C C31G C46A G63C A65U, ≤ 0.5; with G6C G10C C11U G23A C24G C46G, ≤ 0.5. With G6C C33A A40G A57U, the yeast fitness was ≤ 0.5.

For G6C G18C C22U, the yeast fitness was found to be 0.548. The figure for G6C G17A A37G C60G A70U is ≤ 0.5. In the case of G6C G25A C27G U59A U64G, the yeast fitness was ≤ 0.5. With G6C C27U G51U G67A the figure was ≤ 0.5; with G6C A20U, 0.812; with G6C G44C G67U, 0.501.

As for G6C C11G U35A, the yeast fitness is ≤ 0.5. With G6C U7A C27U the figure was ≤ 0.5; with G6C A37G G44C A57U G68C, ≤ 0.5. With G6C C22A C34A A70C the figure was 0.525; with G6C A14U A36G A42G G52A G58A, ≤ 0.5; with G6C G17C C27U A40U C60U, ≤ 0.5.

For the variant G6C C22U A65G C66G G68C, the yeast fitness is ≤ 0.5. With G6C C11A C34G the figure was ≤ 0.5. Turning to G6C C46G, the yeast fitness worked out at 0.823.

With G6C C46A, the yeast fitness amounted to 0.951. With G6C C55U A70G the figure was 0.7; with G6C G10A U16G C24U G50C C55U, ≤ 0.5; with G6C G9A A21U U28C U35G A36C A65G C66A, ≤ 0.5. With G6C C11G A14U C22U G44A C55A the figure was ≤ 0.5; with G6A U47C, 0.878; with G6A U47A, 0.692. With G6A U32G U35G the figure was ≤ 0.5; with G6C G17A C24A U32C A45C, ≤ 0.5; with G6C C24G A57U, ≤ 0.5.

On to G6C G41C, for which the yeast fitness stood at 0.671. On to G6C G25A, for which the yeast fitness came to 1.17. The figure for G6C G25C is 0.971. Take G6C C34G G38A: the yeast fitness was ≤ 0.5. With G6C G17A C30U A42C A43G, the yeast fitness is ≤ 0.5. G6C C11U C31G A36G G48C G67C: the yeast fitness was ≤ 0.5.
